This is an account of results in ChEMBL document CHEMBL2169863, “Discovery, structure-activity relationship, and biological evaluation of noninhibitory small molecule chaperones of glucocerebrosidase” (J Med Chem, 2012).

Molecules are shown by their SMILES. Active and inactive are the calls of the source. No cut-off for these calls is given here.

Data set [1] concerns Liver. The data set is described as follows: Metabolic stability in CD1 mouse liver microsomes assessed as compound remaining at 1 uM after 60 mins by LC/MS/MS analysis in absence of NADPH. The format is ADME, Microsome. The following applies: 1 h. In a few lines:
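Compound at 1 μM was incubated in duplicate with CD-1 mouse liver microsomes at 37 °C in 100 mM potassium phosphate pH 7.4 with 3 mM MgCl₂, with or without 2 mM NADPH, for 60 min. Reaction was quenched in cold acidified MeCN with internal standard. Parent was quantified by LC−MS/MS as percent of time zero.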
Background: Liver microsomes are a subcellular fraction often used to study metabolism.

Data set [2] relates to T1, Lysosomal acid glucosylceramidase (Homo sapiens), P04062 [N409S].
T1 sequence (whole entry): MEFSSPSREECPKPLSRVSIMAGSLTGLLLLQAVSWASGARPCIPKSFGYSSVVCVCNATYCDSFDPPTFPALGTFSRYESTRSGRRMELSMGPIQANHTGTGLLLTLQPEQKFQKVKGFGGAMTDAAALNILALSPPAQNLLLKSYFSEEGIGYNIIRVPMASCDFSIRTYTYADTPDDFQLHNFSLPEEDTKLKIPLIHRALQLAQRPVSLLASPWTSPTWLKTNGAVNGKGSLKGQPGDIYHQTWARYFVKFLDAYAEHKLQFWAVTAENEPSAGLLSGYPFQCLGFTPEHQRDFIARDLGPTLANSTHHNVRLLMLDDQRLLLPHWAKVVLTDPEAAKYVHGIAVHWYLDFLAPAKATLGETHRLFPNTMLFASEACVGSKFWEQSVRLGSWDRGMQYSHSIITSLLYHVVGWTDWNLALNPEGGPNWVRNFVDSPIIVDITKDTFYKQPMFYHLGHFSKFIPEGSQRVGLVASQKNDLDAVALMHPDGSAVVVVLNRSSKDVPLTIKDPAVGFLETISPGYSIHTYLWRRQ
The data set is described as follows: Activation of wild type glucocerebrosidase translocation to lysosome in human dermal fibroblast isolated from N370S carrier incubated for 6 days by LAMP2 co-localization-based laser scanning confocal microscopic analysis relative to vehicle-treated control.

For data set [3], the system named is Brain. The data set is described as follows: AUC (infinity) in C57BL/6 mouse brain at 50 mg/kg, ip. The format is ADME, organism-based. Also on record: dose 50 mg/kg, route intraperitoneal, time infinity. The settings on record: in vivo. An outline of the steps:
(§1)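 Male C57BL/6 mice, 18−26 g, given a single ip dose of 50 mpk in 20% PEG 400 + 80% (20% HP-β-CD). Plasma, brain and liver were sampled, and brain and liver were homogenized in 3 volumes of PBS pH 7.4 (dilution factor 4). Analysis was by LC−MS/MS. Mean profiles N = 3.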

For data set [4], the system named is Plasma. Description: AUC (infinity) in C57BL/6 mouse plasma at 50 mg/kg, ip. The format is ADME, organism-based. Also noted: time infinity, dose 50 mg/kg, route intraperitoneal. The following applies: in vivo. In a few lines: as §1
Data set [5] relates to T1, Lysosomal acid glucosylceramidase (Homo sapiens), P04062 [N409S]. Description: Activation of glucocerebrosidase N370S mutant using 4-methylumbelliferone-beta-Glc as substrate incubated for 5 mins prior to substrate addition measured after 30 to 45 mins by HPLC analysis. An outline of the steps:
(§2)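 N370S/N370S patient spleen homogenate at 140 μg/well. Compound was tested at 9 concentrations, 1:2 dilutions from 50 μM. Substrate was 2 mM 4MU-Glc or the C12-BODIPY substrate at 25 μM; other conditions as the plate assay. Stopped reactions were separated on C18 HPLC with fluorescence detection: 4MU at 365/440 nm, C12-BODIPY-Cer at 506/540 nm.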

Data set [6] relates to Brain. The data set is described as follows: AUClast in C57BL/6 mouse brain at 50 mg/kg, ip. In kind it is ADME, organism-based. Also on record: dose 50 mg/kg, route intraperitoneal, time 0 - last. The following applies: in vivo. An outline of the steps: as §1
Data set [7] concerns T1, Lysosomal acid glucosylceramidase (Homo sapiens), P04062 [N409S]. Description: Activation of glucocerebrosidase N370S mutant in Gaucher patient spleen homogenates using 4-methylumbelliferone-Glc as substrate assessed as half-maximal activation concentration incubated for 5 mins prior to substrate addition measured after 30 to 45 mins by fluorimetric analysis. The format is tissue-based. In a few lines: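 Spleen homogenate (27 μg final) in pH 5 citrate/phosphate buffer with KCl, NaCl, MgCl₂ and 0.01% Tween-20. Compound was titrated 0.5 nM to 58 μM and preincubated 5 min at room temperature. Reaction used 1 mM 4MU-Glc for 30−45 min at 37 °C and was stopped with NaOH/glycine pH 10. Read-out was fluorescence at Ex 365/Em 440 nm. AC₅₀ is the average of N = 2.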

A short description of data set [8]: Cytotoxicity against human dermal fibroblasts isolated from Gcase N370S carrier at 5 uM after 6 days. In kind it is cell-based. The settings on record: fibroblast, 144 h. An outline of the steps: (§3)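 Fibroblasts of the stated genotype were seeded at 5000 cells/well. After 1 day they were switched to OPTI-MEM with 5% FBS and treated 6 days with compound. Viability was read by CellTiter-Glo luminescence on a parallel plate.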

In data set [9] the test system is T1, Lysosomal acid glucosylceramidase (Homo sapiens), P04062 [N409S]. Description: Activation of Glucocerebrosidase N370S/N370S mutant translocation to lysosome in Gaucher patient dermal fibroblasts incubated for 6 days by LAMP2 colocalization-based laser scanning confocal microscopic analysis relative to vehicle-treated control. In a few lines:
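N370S/N370S Gaucher dermal fibroblasts were treated 6 days at 1, 5 or 25 μM, with DMSO vehicle control. Cells were fixed in 3% paraformaldehyde, permeabilized with Triton-X and stained with anti-GCase R386 (Alexa555), anti-LAMP-2 (Alexa488) and DAPI. Confocal imaging used constant laser settings, scoring GCase/LAMP-2 colocalization.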

Data set [10] shares this test system. Description: Activation of glucocerebrosidase N370S mutant using C12-BODIPY-GlcCer as substrate assessed as half-maximal activation concentration incubated for 5 mins prior to substrate addition measured after 30 to 45 mins by HPLC analysis. An outline of the steps: as §2
A short description of data set [11]: Cytotoxicity against human dermal fibroblasts expressing GCase N370S/N370S mutant at 5 uM after 6 days. The format is cell-based. The settings on record: fibroblast, 144 h. An outline of the steps:
as §3

Data set [12] concerns Caco-2. Description: Efflux ratio of apparent permeability from basal to apical to apical to basal side of human Caco2 cells after 2 hrs. In kind it is ADME, cell-based. The following applies: caco-2, 2 h. An outline of the steps: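 Caco-2 monolayers were grown 3 weeks, with integrity checked by Lucifer yellow. Compound was added apically (pH 6.5 HBSS/HEPES/glucose buffer) or basolaterally (pH 7.4) and incubated 2 h. Transfer was quantified by LC−MS/MS and expressed as P_app. Efflux ratio is P_app B→A over A→B.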
A general note: Passage across Caco-2 layers is used to estimate intestinal permeability.

Data set [13] relates to Liver. The data set is described as follows: Ratio of AUClast in liver to AUClast in plasma in C57BL/6 mouse at 50 mg/kg, ip. In kind it is ADME, organism-based. Also on record: dose 50 mg/kg, route intraperitoneal. The settings on record: other tissue. An outline of the steps: as §1
Data set [14] has as its system Plasma. The data set is described as follows: AUClast in C57BL/6 mouse plasma at 50 mg/kg, ip. The format is ADME, organism-based. Also on record: time 0 - last, dose 50 mg/kg, route intraperitoneal. The following applies: in vivo. An outline of the steps: as §1
The species named for data set [15] is Homo sapiens. The data set is described as follows: Activation of Glucocerebrosidase N370S/N370S mutant translocation to lysosome in Gaucher patient dermal fibroblasts at 5 uM incubated for 6 days by LAMP2 co-localization-based laser scanning confocal microscopic analysis relative to vehicle-treated control.
The test system of data set [16] is Brain. Description: Cmax in C57BL/6 mouse brain at 50 mg/kg, ip. In kind it is ADME, organism-based. Also noted: dose 50 mg/kg, route intraperitoneal. The settings on record: in vivo. In a few lines:
as §1

With `C#Cc1ccc(NC(=O)c2cnn3c(C)cc(C)nc23)cc1`, the Stability in data set [1] is 42%. Moreover, the result in [2], in data set [9] and in data set [15] was Active. In addition, the AUC (as a rule, concentration integrated over time) came out at 1390 ng·h/mL in data set [3] and 474 ng·h/mL in [4]. The Activity entry in data set [5] was “Dose-dependent effect”; in data set [7], 0.36 µM; in data set [8], “Non-toxic”; in data set [11], “Non-toxic”. Also, the AUClast worked out at 1260 ng·h/mL in [6] and 434 ng·h/mL in data set [14]. Also, the outcome in data set [10] was inactive. In data set [12], the Ratio is 0.3. Moreover, the “Ratio AUC” value in [13] amounted to 12512%. For the same molecule, the Cmax (commonly the peak of the concentration-time curve) in data set [16] stood at 2760 nM.
